Laboratory results taken from ChEMBL document CHEMBL3297707, “Dual protonophore-chitinase inhibitors dramatically affect O. volvulus molting” (J Med Chem, 2014).
The source made the active and inactive calls. The rule behind the calls is not given here.

What was measured:
[1] = biological target: T1, Chitinase (Onchocerca volvulus, UniProt Q25615); assay: Inhibition of Onchocerca volvulus L3 larvae chitinase using 20 uM 4-methylumbelliferyl-N,N',N''-beta-chitotrioside as substrate after 10 mins by microplate reader analysis
T1 sequence (Q25615 whole entry): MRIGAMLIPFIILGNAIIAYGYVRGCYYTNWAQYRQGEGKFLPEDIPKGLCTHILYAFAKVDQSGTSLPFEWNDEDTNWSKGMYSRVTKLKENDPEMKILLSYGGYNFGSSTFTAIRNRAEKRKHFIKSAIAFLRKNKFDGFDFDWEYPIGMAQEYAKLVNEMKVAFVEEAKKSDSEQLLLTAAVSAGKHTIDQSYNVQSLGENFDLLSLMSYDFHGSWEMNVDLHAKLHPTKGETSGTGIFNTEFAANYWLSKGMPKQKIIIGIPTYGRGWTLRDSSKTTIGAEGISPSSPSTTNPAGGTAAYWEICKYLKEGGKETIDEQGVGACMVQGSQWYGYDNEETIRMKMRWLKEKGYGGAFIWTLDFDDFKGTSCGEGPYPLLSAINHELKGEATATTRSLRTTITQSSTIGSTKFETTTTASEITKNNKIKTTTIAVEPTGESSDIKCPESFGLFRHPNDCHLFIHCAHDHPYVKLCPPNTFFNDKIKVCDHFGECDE

[2] = tested on: HEK-293T; assay: Protonophoric activity in human HEK293T/17 cells assessed as mitochondrial membrane depolarization at 50 uM for 30 mins by TMRE dye based fluorescence spectrometry; type: functional, cell-based
Outline: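 HEK 293T/17 cells suspended at 1–2 × 10^6/mL in 10% FBS DMEM, given 50 μM compound or DMSO for 30 min at 37 °C, then stained with TMRE (~450 nM final) for 30 min in the dark at 37 °C. After washes in 0.2% BSA/PBS, fluorescence read on a plate reader (ex 549, em 575 nm). Mean ± sd, n = 3.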

[3] = tested on: Caenorhabditis elegans; assay: Drug accumulation in Caenorhabditis elegans at 10 uM after 6 hrs by LC-MS analysis; type: ADME, organism-based; conditions: in vivo
Outline: (§1)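 Synchronized worms grown to late L4 on E. coli OP50 at 25 °C for 40 h, washed and suspended in M9 (~5–10 worms/μL). Compound added at 10 μM (~2 nmol/mg worm) for 6 or 12 h at rt. Worms washed with 0.1% SDS, then water, and lyophilized. Extracted in cold MeOH/MeCN (1:1) with internal standard and quantified by LC-TOF MS against calibration in blank worms. Mean ± sd, n = 3, nmol/mg worm.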

[4] = tested on: Onchocerca volvulus; assay: Antiparasitic activity against Onchocerca volvulus assessed as inhibition of L3 to L4 larval molting at 10 uM for 24 hrs measured until 6 days by using inverted microscopic analysis in presence of PBMC; type: functional, organism-based
Outline: (§2)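 O. volvulus L3 larvae pre-incubated with compound for 24 h, then complete medium (20% heat-inactivated FCS) and normal PBMCs added; molting assessed on day 6. Combination lines use a 1:1 mix with CCCP, each at the stated concentration. Percent molting taken over 10 wells, on average 5–10 larvae per well.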

[5] = tested on: Caenorhabditis elegans; assay: Drug accumulation in Caenorhabditis elegans at 10 uM after 12 hrs by LC-MS analysis; type: ADME, organism-based; conditions: in vivo; outline: as §1
[6] = tested on: HEK-293T; assay: Protonophoric activity in human HEK293T/17 cells assessed as mitochondrial membrane depolarization at 50 uM for 30 mins by TMRE dye based flow cytometry; type: functional, cell-based
Outline: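 Trypsinized HEK 293T/17 cells at 1–2 × 10^6/mL in 10% FBS DMEM, exposed to 50 μM compound or DMSO for 30 min at 37 °C. TMRE (~450 nM final) added for 30 min in the dark at 37 °C. Cells washed with 0.2% BSA/PBS; membrane polarization read by flow cytometry on 1–2 × 10^6 cells per sample.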

[7] = tested on: Onchocerca volvulus; assay: Antiparasitic activity against Onchocerca volvulus assessed as inhibition of L3 to L4 larval molting at 1 uM for 24 hrs measured until 6 days by using inverted microscopic analysis in presence of PBMC; type: functional; outline: as §2
[8] = tested on: HEK-293T; assay: Cytotoxicity against human HEK293T/17 cells assessed as cell viability at 1 to 10 uM for 24 hrs by MTS assay; type: cell-based
Outline: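 HEK 293T/17 cells (2 × 10^4) plated and held 24 h at 37 °C, then treated at 1 and 10 μM final. MTS viability read at 0.5 and 24 h post-incubation.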

[9] = tested on: Onchocerca volvulus; assay: Antiparasitic activity against Onchocerca volvulus assessed as inhibition of L3 to L4 larval molting at 1 uM for 24 hrs measured until 6 days by using inverted microscopic analysis in presence of PBMC and 1 uM protonophore CCCP; type: functional, organism-based; outline: as §2
[10] = biological target: T2, Chitinase (Onchocerca volvulus) (UniProt Q25615); assay: Inhibition of Onchocerca volvulus L3 larvae chitinase using 20 uM 4-methylumbelliferyl-N,N',N''-beta-chitotrioside as substrate at 10 uM after 10 mins by microplate reader analysis
T2 sequence (whole entry): T1 sequence (Q25615 whole entry)

[11] = tested on: Onchocerca volvulus; assay: Antiparasitic activity against Onchocerca volvulus assessed as inhibition of L3 to L4 larval molting at 100 uM for 24 hrs measured until 6 days by using inverted microscopic analysis in presence of PBMC; type: functional, organism-based; outline: as §2
[12] = tested on: Onchocerca volvulus; assay: Antiparasitic activity against Onchocerca volvulus assessed as inhibition of L3 to L4 larval molting at 2.5 uM for 24 hrs measured until 6 days by using inverted microscopic analysis in presence of PBMC and 2.5 uM protonophore CCCP; type: functional, organism-based; outline: as §2
[13] = tested on: Brugia malayi; assay: Inhibition of Brugia malayi chitinase using 20 uM 4-methylumbelliferyl-N,N',N''-beta-chitotrioside as substrate at 10 uM after 10 mins by microplate reader analysis
[14] = tested on: Plasmodium falciparum; assay: Inhibition of Plasmodium falciparum chitinase using 20 uM 4-methylumbelliferyl-N,N',N''-beta-chitotrioside as substrate at 10 uM after 10 mins by microplate reader analysis
[15] = tested on: Entamoeba histolytica; assay: Inhibition of Entamoeba histolytica chitinase using 20 uM 4-methylumbelliferyl-N,N',N''-beta-chitotrioside as substrate at 10 uM after 10 mins by microplate reader analysis
[16] = tested on: Onchocerca volvulus; assay: Antiparasitic activity against Onchocerca volvulus assessed as inhibition of L3 to L4 larval molting at 0.5 uM for 24 hrs measured until 6 days by using inverted microscopic analysis in presence of PBMC and 0.5 uM protonophore CCCP; type: functional, organism-based; outline: as §2
[17] = biological target: T1, Chitinase; assay: Competitive inhibition of Onchocerca volvulus L3 larvae chitinase using 20 uM 4-methylumbelliferyl-N,N',N''-beta-chitotrioside as substrate after 10 mins by microplate reader analysis
[18] = tested on: Caenorhabditis elegans; assay: Toxicity in Caenorhabditis elegans; type: organism-based; conditions: in vivo
[19] = tested on: Caenorhabditis elegans; assay: Drug metabolism in Caenorhabditis elegans assessed as glucordinated metabolite formation after 12 hrs by LC/MS analysis; type: ADME, organism-based; conditions: in vivo
[20] = tested on: Caenorhabditis elegans; assay: Drug metabolism in Caenorhabditis elegans assessed as 3-iodo closantel formation after 12 hrs by LC/MS analysis; type: ADME, organism-based; conditions: in vivo
[21] = tested on: Caenorhabditis elegans; assay: Drug metabolism in Caenorhabditis elegans assessed as sulfated metabolite formation after 12 hrs by LC/MS analysis; type: ADME, organism-based; conditions: in vivo
[22] = tested on: Caenorhabditis elegans; assay: Drug metabolism in Caenorhabditis elegans assessed as 5-iodo closantel formation after 12 hrs by LC/MS analysis; type: ADME, organism-based; conditions: in vivo
[23] = tested on: Caenorhabditis elegans; assay: Drug metabolism in Caenorhabditis elegans assessed as glycosylated metabolite formation after 12 hrs by LC/MS analysis; type: ADME, organism-based; conditions: in vivo

Row | Compound | IC50 [1] | Activity [2] | Drug uptake [3] | inhibition [4] | Activity [6] | also measured
1 | O=C(Nc1ccc(Oc2ccccc2Cl)cc1)c1cc(I)cc(I)c1O | 1200 nM |  |  |  |  | 
2 | COc1c(I)cc(I)cc1C(=O)Nc1ccc2ccccc2c1 | 890 nM | inactive | Active | Active | inactive | Drug uptake [5]: 1.28 nmol/mg; inhibition [7]: inactive
3 | O=C(Nc1ccc(Oc2ccc(F)cc2)cc1)c1cc(I)cc(I)c1O | 1570 nM |  |  |  |  | 
4 | O=C(Nc1ccc2ccccc2c1)c1cc(I)cc(I)c1O | 940 nM | Active | Active | Active | Active | Activity [8]: Non-toxic; Drug uptake [5]: 1.13 nmol/mg; inhibition at 1 µM [7]: 84%
5 | CN(C(=O)c1cc(I)cc(I)c1O)c1ccc(Oc2ccccc2)cc1 | 1810 nM |  |  |  |  | 
6 | COc1c(I)cc(I)cc1C(=O)O |  |  |  | inactive |  | 
7 | O=C(Nc1ccc(Oc2ccccc2)cc1)c1cc(I)cc(I)c1O | 1980 nM | Active |  |  | Active | 
8 | Cc1ccc(-c2ccc(NC(=O)c3cc(I)cc(I)c3O)cc2)cc1 | 990 nM |  |  |  |  | 
9 | COc1c(I)cc(I)cc1C(=O)Nc1ccc(Oc2ccc(Cl)cc2)cc1 | 600 nM | inactive | Active | Active | inactive | inhibition [9]: inactive; inhibition [10]: Active; inhibition [11]: Active; inhibition [12]: Active; inhibition [13]: inactive; inhibition [14]: inactive; inhibition [15]: inactive; inhibition [16]: inactive; inhibition [7]: inactive
10 | O=C(Nc1ccc(Oc2ccc(Cl)cc2)cc1)c1cc(I)cc(I)c1O | 700 nM | Active | Active | Active | Active | inhibition [10]: Active; Activity [8]: Non-toxic; inhibition [13]: inactive; inhibition [15]: inactive; inhibition at 1 µM [7]: 84%
11 | O=C(Nc1ccc(Oc2ccc(Cl)cc2)cc1)c1cc(I)cc(I)c1 | 870 nM | inactive | Active |  | inactive | 
12 | O=C(Nc1ccc(Oc2cccc(Cl)c2)cc1)c1cc(I)cc(I)c1O | 1740 nM |  |  |  |  | 
13 | O=C(Nc1ccc(-c2ccc(Cl)cc2)cc1)c1cc(I)cc(I)c1O | 370 nM |  | Active |  |  | inhibition [10]: Active; inhibition [13]: inactive; inhibition [14]: inactive; inhibition [15]: inactive
14 | O=C(Nc1ccc(-c2ccccc2)cc1)c1cc(I)cc(I)c1O | 470 nM |  | Active |  |  | inhibition [10]: Active; inhibition [13]: inactive; inhibition [14]: inactive; inhibition [15]: inactive
15 | Cc1ccc(Oc2ccc(NC(=O)c3cc(I)cc(I)c3O)cc2)cc1 | 1110 nM |  |  |  |  | 
16 | COc1c(I)cc(I)cc1C(=O)Nc1ccc(Oc2ccccc2)cc1 | 1280 nM | inactive |  |  | inactive | 
17 | O=C(Nc1ccc2ccccc2c1)c1cc(I)cc(I)c1 | 1290 nM | inactive |  |  | inactive | 
18 | O=C(Nc1ccc(Oc2ccccc2)cc1)c1cc(I)cc(I)c1 | 1060 nM | inactive |  |  | inactive | 
19 | O=C(Nc1ccc(Oc2ccc(Cl)cc2)c(Cl)c1)c1cc(I)cc(I)c1O [RAFOXANIDE] | 340 nM | Active | 1.55 nmol/mg | Active | Active | Ki [17]: 130 nM; inhibition [10]: Active; Activity [8]: Non-toxic; inhibition [13]: inactive; Drug uptake [5]: 1.73 nmol/mg; inhibition [15]: inactive; inhibition at 1 µM [7]: 84%
20 | Cc1cc(C(C#N)c2ccc(Cl)cc2)c(Cl)cc1NC(=O)c1cc(I)cc(I)c1O (stereo not given) [CLOSANTEL] |  | Active | Active |  | Active | Activity [18]: Non-toxic; Drug metabolism [19]: metabolite_notdetected; Drug metabolism [20]: metabolite_detected; Drug metabolism [21]: metabolite_notdetected; Drug metabolism [22]: metabolite_detected; Drug metabolism [23]: metabolite_notdetected
21 | COc1c(I)cc(I)cc1C(=O)N(C)c1ccc(Oc2ccccc2)cc1 | 3710 nM | inactive |  |  | inactive | 
22 | N#CC(C#N)=NNc1cccc(Cl)c1 [CARBONYL CYANIDE M-CHLOROPHENYLHYDRAZONE] |  |  | Active | Active |  | 
